Test results from PMC3263408 (International Journal of Nanomedicine, 2012).
Converted amounts (≈) assume the structure as drawn.

Tests used:
HT-29 cells = test: MTT cytotoxicity assay; assay type: cell-based; conditions: Homo sapiens, HT-29, 24 h, read-out: IC50 (50% cell killing)
How it was run: (§1)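 Cells were kept in folate-free RPMI 1640 with 10% FBS at 37°C and 5% CO2, then seeded at 5000/well and left to attach for 24 h. Test compound was given free (DMSO), in SMEDDS or in FSMEDDS, ±1 mM free folate, at 1, 5, 10, 20 and 40 μM for 24 h at 37°C. After three PBS washes, MTT was added for 4 h, formazan dissolved in DMSO, and OD read at 570 nm. Triplicates; IC50 from concentration–viability curves.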

[1] = cited from earlier work
Hela cells = test: MTT cytotoxicity assay; assay type: cell-based; conditions: Homo sapiens, 24 h, read-out: IC50 (50% cell killing)
How it was run: as §1

[2] = Solubility of curcumin in various vehicles; assay type: physicochemical
How it was run: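 Excess test compound was shaken in 1 mL vehicle in a water bath at room temperature for 48 h. It was then centrifuged at 12,000 rpm for 10 min and passed through a 0.45 μm filter, and the supernatant was diluted in methanol. Quantified by HPLC: C18 column (5 μm, 4.6 × 250 mm) at room temperature, methanol:water (3.6% glacial acetic acid) 73:27 v/v, 1.0 mL/min, detection at 428 nm.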

COc1cc(/C=C/C(=O)CC(=O)/C=C/c2ccc(O)c(OC)c2)ccc1O [curcumin]
IC50 (HT-29 cells): 25.6 ± 2.23 µM | Solubility of curcumin in the aqueous medium [1]: about 11 ng/g | IC50 (Hela cells): 30.4 ± 1.71 µM | solubility at 48 h ([2]; Capryol 90 (oil), oil or lipid, thermodynamic from solid): 9430 ± 800 µg/mL (≈ 25.6 mM) | solubility at 48 h ([2]; Cremophor EL (surfactant), organic solvent or mixture, thermodynamic from solid): 65800 ± 4800 µg/mL (≈ 179 mM) | solubility at 48 h ([2]; Emulsifier OP (surfactant), organic solvent or mixture, thermodynamic from solid): 5160 ± 1030 µg/mL (≈ 14 mM) | solubility at 48 h ([2]; Labrafil M1944CS (oil)): 3170 ± 130 µg/mL (≈ 8.61 mM) | solubility at 48 h ([2]; Labrasol (surfactant), organic solvent or mixture, thermodynamic from solid): 99300 ± 1730 µg/mL (≈ 270 mM) | solubility at 48 h ([2]; PEG 400 (cosurfactant), organic solvent or mixture, thermodynamic from solid): 159800 ± 480 µg/mL (≈ 434 mM) | solubility at 48 h ([2]; Tween 80 (surfactant), organic solvent or mixture, thermodynamic from solid): 4860 ± 1150 µg/mL (≈ 13.2 mM) | solubility at 48 h ([2]; castor oil (oil), oil or lipid, thermodynamic from solid): 1560 ± 470 µg/mL (≈ 4.23 mM) | solubility at 48 h ([2]; ethanol (cosurfactant), organic solvent or mixture, thermodynamic from solid): 5980 ± 630 µg/mL (≈ 16.2 mM) | solubility at 48 h ([2]; ethyl oleate (oil), oil or lipid, thermodynamic from solid): 1040 ± 20 µg/mL (≈ 2.82 mM) | solubility at 48 h ([2]; isopropyl myristate (oil), oil or lipid, thermodynamic from solid): 510 ± 50 µg/mL (≈ 1.38 mM)
